Assay outcomes: PubChem BioAssay, several laboratories
MsrA inh = bovine MsrA enzyme inhibitors, primary screen, biochemical, absorbance, HTS. 0.75% of 360,000 active. Methionine sulfoxide reductase A (Bos taurus). inhibition, % at 15.5 µM. purified bovine MsrA, absorbance read-out; in the data active = inhibition above about 4.5%;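 note: 0% = vehicle wells with enzyme and 100% = reference inhibitor wells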
GalR3 antagonist = GalR3 antagonists in HEK293 cells, primary screen, cell-based, fluorescence readout; AID 651719, 2012; 0.44% of 360,000 active; Galanin receptor type 3 (Homo sapiens), O60755; HEK293 GalR3-CNG cAMP membrane potential fluorescence; galR3 body fused to GalR1 C-terminus; inhibition, % at 3 µM;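 active = inhibition above the screen-wide average plus 3 SD, cut at about 13% in these data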;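 note: forskolin and galanin both at EC90 stimulate the cells; cAMP rise reported by CNG channel membrane potential dye signal; 0% = forskolin plus galanin with DMSO and 100% = forskolin alone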
Target sequence (O60755 1-299 limits assumed): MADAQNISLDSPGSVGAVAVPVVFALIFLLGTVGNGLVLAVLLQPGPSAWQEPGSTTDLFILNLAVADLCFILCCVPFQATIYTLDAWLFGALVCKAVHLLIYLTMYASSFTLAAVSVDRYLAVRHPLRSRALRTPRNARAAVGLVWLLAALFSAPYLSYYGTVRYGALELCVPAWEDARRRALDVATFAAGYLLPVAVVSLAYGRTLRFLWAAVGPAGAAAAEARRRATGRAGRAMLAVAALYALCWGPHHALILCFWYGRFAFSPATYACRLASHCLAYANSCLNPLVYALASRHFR
NR2E3 ag-1 = NR2E3 agonists in two-hybrid cells, primary screen, cell-based, luminescence, CHO-S, Gal4-NCOR/VP16-NR2E3. inhibition of corepressor binding, % at 3.98 µM. AID 602229, 2012. luciferase. 0.35% of 360,000 active. Photoreceptor-specific nuclear receptor (Homo sapiens), Q9Y5X4;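 active = inhibition above the mean of all tested compounds plus 3 SD, cut at about 70% in these data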;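 note: 0% = DMSO with NR2E3 transfected cells and 100% = cells lacking NR2E3 construct; higher means lower luciferase signal from less NR2E3 corepressor binding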
NadD block = inhibitors of S. aureus NadD, primary screen, biochemical, colorimetric, uHTS; Nicotinate-nucleotide adenylyltransferase NadD (Staphylococcus aureus N315); purified NadD enzyme, colorimetric absorbance read-out; inhibition, % at 20 µM; 0.78% of 360,000 active; AID 602399, 2012; in the data active = inhibition above about 26%
MsrA act = bovine MsrA enzyme activators, primary screen, biochemical, absorbance, HTS | Methionine sulfoxide reductase A (Bos taurus) | purified bovine MsrA, absorbance read-out | 0.3% of 360,000 active | activation, % at 10.6 µM; in the data active = activation above about 7.5%;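 note: 0% = vehicle and 100% = reference activator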
NR2E3 ag-2 = inhibitors of NR2E3-RetCOR corepressor binding, primary screen, NR2E3 agonist project, biochemical, TR-FRET, GST-NR2E3, biotin-RetCOR; inhibition of corepressor binding, % at 4.78 µM; Photoreceptor-specific nuclear receptor (Homo sapiens), Q9Y5X4; 1536-well; 0.12% of 320,000 active; AID 2300, 2010;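 active = percent inhibition above the cutoff of mean plus 3 SD of all tested compounds, set per screening campaign, cut at about 20% in these data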;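 note: 0% = DMSO wells and 100% = biotin wells as full block of FRET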
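Material: NR2E3–RetCOR corepressor complex / Amount: 1.35 nM GST-NR2E3 / Medium: Tris pH 7.5 / Compound: single nominal compound dose of 4.8 µM / Incubation: 5 h at 4 °C / Technique: TR-FRET, Eu(K)-anti-GST donor, streptavidin-D2 acceptor, ex 340, em 617/671 nm / Read-out basis: percent loss of FRET ratio relative to control wells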
NadD conf = inhibitors of S. aureus NadD, confirmation, biochemical, colorimetric, single concentration. shares compounds with NadD block. purified S. aureus NadD, colorimetric enzyme assay. inhibition, % at 20 µM. 13% of 2,000 active. AID 624309, 2012; in the data active = inhibition mostly above about 42%, no sharp cut-off; inactive = mostly below about 42%
* marks the source's active call; other numbers are inactive results; ! = not active in a repeat. Compounds with a hit are over-represented: about 2.5% of the library has one in this group of screens.

`c1ccc(-c2nc(SCc3nc4ccccc4[nH]3)c3oc4ccccc4c3n2)cc1` gave MsrA inh -1, GalR3 antagonist -5, NR2E3 ag-1 -30, NadD block 31*, MsrA act -2 and NadD conf 41.
`O=C(CCC1CCCN(C(=O)c2cc(C3CC3)[nH]n2)C1)N1CCN(c2ccccn2)CC1` (stereo not given) gave MsrA inh 0, GalR3 antagonist -5, NR2E3 ag-1 -6, NadD block 3, MsrA act -2 and NR2E3 ag-2 -4.
`CCOC(=O)c1ccccc1NC(=O)c1ccc2c(SCC(=O)O)c3c(nc2c1)CCCC3` gave MsrA inh -1, GalR3 antagonist -7, NR2E3 ag-1 -12, NadD block 30*, MsrA act -3, NR2E3 ag-2 5 and NadD conf 62*.
For O=C(Nc1ccc(N2CCOCC2)c(S(=O)(=O)Nc2ccccc2Cl)c1)c1ccc(F)cc1 the results were MsrA inh 0, GalR3 antagonist -1, NR2E3 ag-1 4, NadD block 0 and MsrA act -6.
`CN(C)c1ccnc2c[cH-]cc12.[Fe].c1ccc(-[c-]2[c-](-c3ccccc3)[c-](-c3ccccc3)[c-](-c3ccccc3)[c-]2-c2ccccc2)cc1` (stereo not given) gave MsrA inh 0, GalR3 antagonist -7, NR2E3 ag-1 4, NadD block 29*, MsrA act -4, NR2E3 ag-2 -2 and NadD conf -8.
For Cc1oc2ccc(NS(=O)(=O)c3ccc(C(C)(C)C)cc3)cc2c1C(=O)Nc1ccccc1 the results were MsrA inh 0, GalR3 antagonist -4, NR2E3 ag-1 -38, NadD block 33*, MsrA act -4, NR2E3 ag-2 0 and NadD conf 34.
Screening Clc1ccc(-c2noc(CSc3nnc(Cc4cccs4)n3-c3ccccc3)n2)cc1 returned MsrA inh 0, GalR3 antagonist -2, NR2E3 ag-1 -16, NadD block -3, MsrA act -2 and NR2E3 ag-2 2.
For N#Cc1sc2nc(-c3ccccc3)cc(-c3ccco3)c2c1N the results were MsrA inh 1, GalR3 antagonist -2, NR2E3 ag-1 11, NadD block 32*, MsrA act 3, NR2E3 ag-2 0 and NadD conf 8.
Cc1cscc1-c1ccc(C(=O)Nc2c(C)cccc2C)o1 was read as MsrA inh 1, GalR3 antagonist -3, NR2E3 ag-1 -2, NadD block 31*, MsrA act -2 and NadD conf 38.
Screening O=C(OCc1ccc(Br)cc1)c1cc([N+](=O)[O-])ccc1N1CCOCC1 returned MsrA inh 1, GalR3 antagonist -5, NR2E3 ag-1 -37, NadD block -2 and MsrA act -2.
Screening O=C1CC(/C=C/c2ccc([N+](=O)[O-])cc2)=Nc2ccccc2N1 returned MsrA inh 0, GalR3 antagonist 6, NR2E3 ag-1 -40, NadD block 36*, MsrA act -4, NR2E3 ag-2 9 and NadD conf 2.
Screening COc1cc(NC(=O)Cn2c(=O)n(CC3CCCO3)c(=O)c3cc(OC)c(OC)cc32)cc(OC)c1 (stereo not given) returned MsrA inh 2, GalR3 antagonist 6, NR2E3 ag-1 -33, NadD block 0, MsrA act 0 and NR2E3 ag-2 -1.
Screening Cc1ccc(NC(=O)COC(=O)c2ccc3c(c2)NC(=O)C2CCCN32)cc1 (stereo not given) returned MsrA inh 2, GalR3 antagonist -6, NR2E3 ag-1 -4, NadD block 38*, MsrA act -4, NR2E3 ag-2 2 and NadD conf 32.
Screening COc1ccc(OC)c(NC(=O)C(=O)N/N=C/c2ccccc2[N+](=O)[O-])c1 returned MsrA inh 0, GalR3 antagonist -2, NR2E3 ag-1 -13, NadD block 4, MsrA act -3 and NR2E3 ag-2 -3.
COc1ccc(-c2cc(C(=O)Nc3cc(OC)cc(C(=O)Nc4cccc(C(F)(F)F)c4)c3)[nH]n2)cc1 was read as MsrA inh -1, GalR3 antagonist -7, NR2E3 ag-1 -5, NadD block 40*!, MsrA act 0, NR2E3 ag-2 1 and NadD conf 23.
Screening CC(=O)Nc1ccc(NC2=Nc3ccccc3N3C2=Nc2c(c(C)nn2-c2ccccc2)C3c2ccccc2)cc1 (stereo not given) returned MsrA inh 1, GalR3 antagonist -1, NR2E3 ag-1 -2, NadD block 37*, MsrA act -10, NR2E3 ag-2 -1 and NadD conf 31.
Screening CCc1cccc2c1NC(=O)C21N2CCCC2C(C(=O)c2ccc3ccccc3c2)C12C(=O)Nc1ccccc12 (stereo not given) returned MsrA inh 0, GalR3 antagonist -1, NR2E3 ag-1 -11, NadD block 39*, MsrA act -10, NR2E3 ag-2 -3 and NadD conf 52*.
`O=c1c2ccccc2sn1-c1ccc(S(=O)(=O)N2CCCCC2)cc1` gave MsrA inh 0, GalR3 antagonist 6, NR2E3 ag-1 -21, NadD block 31*, MsrA act -2, NR2E3 ag-2 3 and NadD conf 12.
Screening Cc1ccc(-c2nc3c4ccccc4ccn3c2Cc2ccccc2C(F)(F)F)cc1 returned MsrA inh 0, GalR3 antagonist -5, NR2E3 ag-1 -26, NadD block 31*, MsrA act -3 and NadD conf 18.
`CCOc1cc(/C=C2\N=C(C)OC2=O)cc(Br)c1OCC(=O)OC` gave MsrA inh 0, GalR3 antagonist -4, NR2E3 ag-1 -2, NadD block 10, MsrA act -4 and NR2E3 ag-2 1.
`COc1cc(NC(=O)c2ccc(C)cc2)c(OC)cc1NC(=O)CN1CCCCC1` gave MsrA inh 2, GalR3 antagonist -2, NR2E3 ag-1 -32, NadD block 4, MsrA act -3 and NR2E3 ag-2 0.
Screening Cc1ccc(S(=O)(=O)/N=C2/NC(=O)/C(=C\c3ccccc3)S2)cc1 returned MsrA inh 4, GalR3 antagonist -5, NR2E3 ag-1 30, NadD block 6 and MsrA act -5.
